Assay [1] can be described thus: HUVEC growth inhibition – cell-based, human, primary screen (AID 575;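 active = viability at or below 30% in both replicate assays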;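 note: 100% = median of untreated cell wells with 0.1% DMSO on each plate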). The following applies: HUVEC proliferation, CellTiter-Glo luminescence, 72 h; at 10 µM; stronger effect = lower value. Summed up:
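Assay system: Primary human umbilical vein endothelial cells | Quantity: 1250 cells per well | Medium: Supplemented EBM, 2% fetal bovine serum | Detection: CellTiter-Glo luminescence measuring cellular ATP | Read-out: % viability vs DMSO wells | Plate: Collagen-coated 384-well format | Times: 72 h exposure, 37 °C, 5% CO2, 30 min RT equilibration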

Assay [2] can be described thus: growth inhibitors of H69AR lung tumor, primary screen, human, duplicate replicates (AID 580;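 active = viability at or under a set limit in both replicates, limit being median viability minus 3 SD, cut at about 48% in these data, passing the limit was not always enough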;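 note: 100% = mean luminescence of untreated wells and 0% = no signal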). Particulars: H69AR lung tumor cells viability, ATP luminescence, 72 h; at 10 µM; stronger effect = lower value.
Assay [3] can be described thus: reversal of MRP1-mediated doxorubicin resistance, pilot screen, H69AR cells, doxorubicin co-treatment (AID 601). Particulars: CellTiter-Glo, 72 h, at 10 µM; for differential viability (reversal): stronger effect = higher value.
The nature of assay [4]: 384-well plate pilot, post-Golgi transport modulator project, inhibition of yeast transport mutant growth (AID 636; in the data active = inhibition above about 31%). Particulars: absorbance 615 nm, about 18 h, stronger effect = higher value.
The nature of assay [5]: growth suppression of yeast trafficking mutant, preliminary HTS, modulators of trafficking downstream of Golgi apparatus project, 1536-format plate, OD 615 nm (AID 637; in the data active = inhibition above about 30%). The following applies: yeast transport mutant growth, absorbance 615 nm, 18 h; stronger effect = higher value.
Where [6] appears, read: H69AR cells + 2 uM doxorubicin, measured here: viability with 2 uM doxorubicin, stronger effect = lower value.
[7] abbreviates: H69AR cells, compound alone cytotoxicity.

Structures are written as SMILES. The source made the active and inactive calls.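 Rule for the calls, unless noted: active = viability loss from added drug above about 55%, and viability with drug at most 40%, in both replicates (limit read from the data, passing the limit was not always enough); inconclusive = both conditions met in only one replicate; inactive = neither replicate meets both conditions.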

Take `COc1ccccc1CNC(=O)C1CCN(S(=O)(=O)N2CCCCC2)CC1`: the viability is 83.4% (inactive) in assay [1], 81.7% (inactive) in assay [2], 80.2% in assay [3] (setting [6]) and 81.7% in assay [3] (setting [7]). In assay [3] (H69AR cells + 2 uM doxorubicin), the differential viability (reversal) was 1.51% (inactive). In addition, the inhibition in assay [4] is -1.97% (inactive); in assay [5], 3.81% (inactive).
On to `C=CCC(Nc1ccco1)c1ccccc1` (stereo not given), for which the viability was 95.8% (inactive) in assay [1], 102% (inactive) in assay [2], 87.8% in assay [3] (setting [6]) and 102% in assay [3] (setting [7]). Moreover, the differential viability (reversal) in assay [3] (H69AR cells + 2 uM doxorubicin) was 14.1% (inactive). Moreover, the inhibition in assay [4] is -3.55% (inactive); in assay [5], -0.32% (inactive).
As to `COc1ccc(C(=O)COC(=O)CCn2nnc(-c3cccs3)n2)cc1`, the viability is 110% (inactive) in assay [1], 102% (inactive) in assay [2], 93.4% in assay [3] (setting [6]) and 102% in assay [3] (setting [7]). Moreover, the differential viability (reversal) in assay [3] (H69AR cells + 2 uM doxorubicin) was 9.01% (inactive). The inhibition is -0.27% (inactive) in assay [4] and -6.35% (inactive) in assay [5].
Consider `C=C(C)CSc1nnc2[nH]c(=O)cc(N)n12`, for which the viability in assay [1] is 65.8% (inactive); in assay [2], 87.9% (inactive); in assay [3] (setting [6]), 74.5%; in assay [3] (setting [7]), 87.9%. Further, the differential viability (reversal) in assay [3] (H69AR cells + 2 uM doxorubicin) is 13.4% (inactive). In addition, the inhibition was -2.63% (inactive) in assay [4] and 7.62% (inactive) in assay [5].
For `COc1ccc(C2(C(=O)Nc3cc(C)on3)CCOCC2)cc1`, the viability in assay [1] is 98% (inactive); in assay [2], 88.1% (inactive); in assay [3] (setting [6]), 86.9%; in assay [3] (setting [7]), 88.1%. Moreover, the differential viability (reversal) in assay [3] (H69AR cells + 2 uM doxorubicin) is 1.2% (inactive). Also, the inhibition in assay [4] is -5.87% (inactive); in assay [5], 10.8% (inactive).
As for `COc1ccc(C(=O)Cn2nnc(-c3cccs3)n2)cc1`, the viability in assay [1] is 102% (inactive); in assay [2], 90.9% (inactive); in assay [3] (setting [6]), 85.9%; in assay [3] (setting [7]), 90.9%. Besides, the differential viability (reversal) in assay [3] (H69AR cells + 2 uM doxorubicin) is 4.98% (inactive). The inhibition in assay [4] was -6.67% (inactive); in assay [5], -3.65% (inactive).
As to `CC(=O)Nc1ccc(NC(=O)c2ccccc2F)cc1`, the viability in assay [1] is 110% (inactive); in assay [2], 108% (inactive); in assay [3] (setting [6]), 92.2%; in assay [3] (setting [7]) it was 108%. Also, the differential viability (reversal) in assay [3] (H69AR cells + 2 uM doxorubicin) is 16.1% (inactive). Further, the inhibition was -1.82% (inactive) in assay [4] and -4.13% (inactive) in assay [5].
As for `CCCc1n[nH]c2c1/C(=N/O)CC(c1ccccc1)C2` (stereo not given), the viability is 49.5% (inactive) in assay [1], 66.1% (inactive) in assay [2], 80.6% in assay [3] (setting [6]) and 66.1% in assay [3] (setting [7]). Further, the differential viability (reversal) in assay [3] (H69AR cells + 2 uM doxorubicin) is -14.4% (inactive). The inhibition in assay [4] was -2.34% (inactive); in assay [5], 2.86% (inactive).
Take `CCOc1ccccc1OCCn1nnc2ccccc21`: the viability in assay [1] is 101% (inactive); in assay [2], 98.7% (inactive); in assay [3] (setting [6]) it was 80.3%; in assay [3] (setting [7]), 98.7%. Further, in assay [3] (H69AR cells + 2 uM doxorubicin), the differential viability (reversal) is 18.4% (inactive). The inhibition is -5.73% (inactive) in assay [4] and 5.24% (inactive) in assay [5].
In the case of `COc1ccc(C(F)(F)F)cc1NC(=O)c1nc2nc(C)cc(C(F)F)n2n1`, the viability in assay [1] was 94% (inactive); in assay [2] it was 79.9% (inactive); in assay [3] (setting [6]) it was 83.7%; in assay [3] (setting [7]) it was 79.9%. Besides, the differential viability (reversal) in assay [3] (H69AR cells + 2 uM doxorubicin) is -3.77% (inactive). Also, the figures for the inhibition in assay [4] and in assay [5] were -1.56% (inactive) and -0.16% (inactive), respectively.
As to `O=c1oc2ccccc2c(O)c1CN1CCCCC1`, the viability in assay [1] was 96.3% (inactive); in assay [2] it was 99.9% (inactive); in assay [3] (setting [6]), 83.8%; in assay [3] (setting [7]), 99.9%. Further, the differential viability (reversal) in assay [3] (H69AR cells + 2 uM doxorubicin) was 16.1% (inactive). Also, the inhibition in assay [4] is -6% (inactive); in assay [5], 2.22% (inactive).
As to `COCC(C)NC(=O)CCS(=O)(=O)c1nc(-c2ccc(OC)cc2)cc(C(F)(F)F)n1` (stereo not given), the viability in assay [1] was 8.82% (active); in assay [2], 23.7% (active); in assay [3] (setting [6]), 35.3%; in assay [3] (setting [7]) it was 23.7%. The differential viability (reversal) in assay [3] (H69AR cells + 2 uM doxorubicin) was -11.7% (inactive). The inhibition in assay [4] was -7.87% (inactive); in assay [5], -0.63% (inactive).
As for `CCNc1ccc2c(Cl)cc(=O)oc2c1`, the viability is 68.2% (inactive) in assay [1], 79.8% (inactive) in assay [2], 74.5% in assay [3] (setting [6]) and 79.8% in assay [3] (setting [7]). In addition, the differential viability (reversal) in assay [3] (H69AR cells + 2 uM doxorubicin) was 5.29% (inactive). The values for the inhibition in assay [4] and in assay [5] were -5.73% (inactive) and -1.59% (inactive), respectively.
Turning to `COCCCNC(=O)CC(NS(=O)(=O)c1ccc(Cl)cc1)c1ccco1` (stereo not given), the viability was 106% (inactive) in assay [1], 87.5% (inactive) in assay [2], 84.6% in assay [3] (setting [6]) and 87.5% in assay [3] (setting [7]). Further, the differential viability (reversal) in assay [3] (H69AR cells + 2 uM doxorubicin) is 2.94% (inactive). Besides, the values for the inhibition in assay [4] and in assay [5] were -0.91% (inactive) and -3.02% (inactive), respectively.
As to `Cc1ccc(C)c(C(=O)NC2CC(C)(C)NC(C)(C)C2)c1`, the viability in assay [1] was 98.5% (inactive); in assay [2], 86.7% (inactive); in assay [3] (setting [6]), 87.3%; in assay [3] (setting [7]) it was 86.7%. In addition, the differential viability (reversal) in assay [3] (H69AR cells + 2 uM doxorubicin) is -0.525% (inactive). Also, the inhibition was -5.71% (inactive) in assay [4] and -6.98% (inactive) in assay [5].
For the compound `O=C(Nc1ccc2c(c1)OCO2)c1cccc(Cl)c1`, the viability in assay [1] is 71.4% (inactive); in assay [2] it was 104% (inactive); in assay [3] (setting [6]), 90.3%; in assay [3] (setting [7]) it was 104%. The differential viability (reversal) in assay [3] (H69AR cells + 2 uM doxorubicin) is 13.2% (inactive). In addition, the values for the inhibition in assay [4] and in assay [5] were -3.87% (inactive) and 16.8% (inactive), respectively.
For the compound `Cc1cccc(NC(=O)c2oc3c(c2C)C(=O)CC(C)(C)C3)n1`, the viability in assay [1] was 106% (inactive); in assay [2], 92.3% (inactive); in assay [3] (setting [6]), 83%; in assay [3] (setting [7]) it was 92.3%. Besides, the differential viability (reversal) in assay [3] (H69AR cells + 2 uM doxorubicin) is 9.28% (inactive). Moreover, the inhibition is -6.27% (inactive) in assay [4] and -3.49% (inactive) in assay [5].
For the compound `COc1ccc(CCNC(=O)c2nc3ncccn3n2)cc1OC`, the viability was 113% (inactive) in assay [1], 102% (inactive) in assay [2], 94.5% in assay [3] (setting [6]) and 102% in assay [3] (setting [7]). The differential viability (reversal) in assay [3] (H69AR cells + 2 uM doxorubicin) was 7.66% (inactive). For the same compound, the results for the inhibition in assay [4] and in assay [5] were -4.08% (inactive) and 7.78% (inactive), respectively.
In the case of `Oc1ccc(-c2onc(C(F)(F)F)c2-c2cscn2)c(O)c1`, the viability is 108% (inactive) in assay [1], 103% (inactive) in assay [2], 97.3% in assay [3] (setting [6]) and 103% in assay [3] (setting [7]). In addition, the differential viability (reversal) in assay [3] (H69AR cells + 2 uM doxorubicin) was 5.71% (inactive). Besides, the inhibition in assay [4] was -2.99% (inactive); in assay [5], 4.92% (inactive).
Take `CSc1n[nH]c(NCc2ccccc2)n1`: the viability in assay [1] was 96.5% (inactive); in assay [2], 96.8% (inactive); in assay [3] (setting [6]), 96.1%; in assay [3] (setting [7]), 96.8%. Also, the differential viability (reversal) in assay [3] (H69AR cells + 2 uM doxorubicin) was 0.755% (inactive). Moreover, the inhibition in assay [4] was -5.13% (inactive); in assay [5], 1.43% (inactive).

The viability is a read-out of living cells in per cent, often relative to untreated cells. As usually defined, the inhibition is the drop in the measured response relative to a control, in per cent.

Values taken from PubChem BioAssay.
